Test results from ChEMBL document CHEMBL5058577, “EUbOPEN Chemogenomics Library 2 (Multiplex)” (2022).

Test system: U2OS
Test: Multiplex assay against U2OS
Type: toxicity, cell-based
Details: human
Method in brief: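 Compound was added to live cells that had been stained at seeding with Hoechst33342, BioTracker Green Microtubule Cytoskeleton Dye, MitoTracker Red and Annexin V Alexa Fluor 680, and imaging followed on a CQ1 microscope at 37°C and 5% CO2. CellPathfinder machine-learning gating divided cells into Hoechst high-intensity objects or normal cells, normal cells into healthy, pyknosed or fragmented nuclei, and pyknosed cells into mitotic or apoptotic. Tubulin, mitochondrial-mass and membrane-permeability phenotypes are per cents of healthy-nucleus cells.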

[1] = 12 h, 1 µM, compound concentration 1 uM, replicate 1
[2] = 12 h, 1 µM, compound concentration 1 uM, replicate 2
[3] = 12 h, 10 µM, compound concentration 10 uM, replicate 1
[4] = 12 h, 10 µM, compound concentration 10 uM, replicate 2
[5] = 24 h, 1 µM, compound concentration 1 uM, replicate 1
[6] = 24 h, 1 µM, compound concentration 1 uM, replicate 2
[7] = 24 h, 10 µM, compound concentration 10 uM, replicate 1
[8] = 24 h, 10 µM, compound concentration 10 uM, replicate 2
[9] = 48 h, 1 µM, compound concentration 1 uM, replicate 1
[10] = 48 h, 1 µM, compound concentration 1 uM, replicate 2
[11] = 48 h, 10 µM, compound concentration 10 uM, replicate 1
[12] = 48 h, 10 µM, compound concentration 10 uM, replicate 2

C[C@H](NC(=O)CNC(=O)c1cccc(Cl)c1)c1ccccc1
Population Apoptotic (%) [1]: 78% | Population Fragmented Nuclei (%) [1]: 26% | Population Healthy Nuclei (%) [1]: 61% | Population Hoechst High Intensity Objects (%) [1]: 3% | Population Membrane Permeable-Phenotype (%) [1]: 6% | Population Mitochondria Different-Phenotype (%) [1]: 4% | Population Mitotic Cells (%) [1]: 21% | Population Normal (%) [1]: 96% | Population Pyknosed Nuclei (%) [1]: 12% | Population Tubulin-Different-Phenotype (%) [1]: 2% | Total Cell Count [1]: 242 | Population Apoptotic (%) [2]: 71% | Population Fragmented Nuclei (%) [2]: 20% | Population Healthy Nuclei (%) [2]: 68% | Population Membrane Permeable-Phenotype (%) [2]: 8% | Population Mitochondria Different-Phenotype (%) [2]: 2% | Population Mitotic Cells (%) [2]: 28% | Population Pyknosed Nuclei (%) [2]: 11% | Total Cell Count [2]: 124 | Population Apoptotic (%) [3]: 68% | Population Fragmented Nuclei (%) [3]: 24% | Population Healthy Nuclei (%) [3]: 63% | Population Hoechst High Intensity Objects (%) [3]: 2% | Population Membrane Permeable-Phenotype (%) [3]: 9% | Population Mitochondria Different-Phenotype (%) [3]: 3% | Population Mitotic Cells (%) [3]: 31% | Population Normal (%) [3]: 97% | Population Pyknosed Nuclei (%) [3]: 11% | Population Tubulin-Different-Phenotype (%) [3]: 4% | Total Cell Count [3]: 198 | Population Apoptotic (%) [4]: 66% | Population Fragmented Nuclei (%) [4]: 13% | Population Healthy Nuclei (%) [4]: 82% | Population Hoechst High Intensity Objects (%) [4]: 0% | Population Membrane Permeable-Phenotype (%) [4]: 2% | Population Mitotic Cells (%) [4]: 33% | Population Normal (%) [4]: 100% | Population Pyknosed Nuclei (%) [4]: 4% | Population Tubulin-Different-Phenotype (%) [4]: 2% | Total Cell Count [4]: 150 | Population Apoptotic (%) [5]: 79% | Population Fragmented Nuclei (%) [5]: 19% | Population Healthy Nuclei (%) [5]: 71% | Population Hoechst High Intensity Objects (%) [5]: 2% | Population Membrane Permeable-Phenotype (%) [5]: 7% | Population Mitochondria Different-Phenotype (%) [5]: 2% | Population Mitotic Cells (%) [5]: 20% | Population Normal (%) [5]: 97% | Population Pyknosed Nuclei (%) [5]: 8% | Population Tubulin-Different-Phenotype (%) [5]: 2% | Total Cell Count [5]: 275 | Population Apoptotic (%) [6]: 88% | Population Healthy Nuclei (%) [6]: 69% | Population Membrane Permeable-Phenotype (%) [6]: 4% | Population Mitochondria Different-Phenotype (%) [6]: 4% | Population Mitotic Cells (%) [6]: 11% | Population Pyknosed Nuclei (%) [6]: 10% | Population Tubulin-Different-Phenotype (%) [6]: 0% | Total Cell Count [6]: 168 | Population Apoptotic (%) [7]: 90% | Population Fragmented Nuclei (%) [7]: 24% | Population Healthy Nuclei (%) [7]: 61% | Population Hoechst High Intensity Objects (%) [7]: 1% | Population Membrane Permeable-Phenotype (%) [7]: 6% | Population Mitochondria Different-Phenotype (%) [7]: 4% | Population Mitotic Cells (%) [7]: 9% | Population Normal (%) [7]: 98% | Population Pyknosed Nuclei (%) [7]: 13% | Population Tubulin-Different-Phenotype (%) [7]: 2% | Total Cell Count [7]: 239 | Population Apoptotic (%) [8]: 71% | Population Fragmented Nuclei (%) [8]: 12% | Population Healthy Nuclei (%) [8]: 83% | Population Membrane Permeable-Phenotype (%) [8]: 4% | Population Mitochondria Different-Phenotype (%) [8]: 2% | Population Mitotic Cells (%) [8]: 28% | Population Pyknosed Nuclei (%) [8]: 3% | Population Tubulin-Different-Phenotype (%) [8]: 3% | Total Cell Count [8]: 189 | Population Apoptotic (%) [9]: 74% | Population Fragmented Nuclei (%) [9]: 18% | Population Healthy Nuclei (%) [9]: 71% | Population Hoechst High Intensity Objects (%) [9]: 3% | Population Membrane Permeable-Phenotype (%) [9]: 6% | Population Mitochondria Different-Phenotype (%) [9]: 3% | Population Mitotic Cells (%) [9]: 25% | Population Normal (%) [9]: 96% | Population Pyknosed Nuclei (%) [9]: 10% | Population Tubulin-Different-Phenotype (%) [9]: 1% | Total Cell Count [9]: 401 | Population Apoptotic (%) [10]: 100% | Population Fragmented Nuclei (%) [10]: 17% | Population Healthy Nuclei (%) [10]: 70% | Population Hoechst High Intensity Objects (%) [10]: 2% | Population Membrane Permeable-Phenotype (%) [10]: 4% | Population Mitotic Cells (%) [10]: 0% | Population Normal (%) [10]: 97% | Population Pyknosed Nuclei (%) [10]: 11% | Population Tubulin-Different-Phenotype (%) [10]: 2% | Total Cell Count [10]: 205 | Population Apoptotic (%) [11]: 81% | Population Fragmented Nuclei (%) [11]: 19% | Population Healthy Nuclei (%) [11]: 73% | Population Hoechst High Intensity Objects (%) [11]: 2% | Population Membrane Permeable-Phenotype (%) [11]: 6% | Population Mitochondria Different-Phenotype (%) [11]: 2% | Population Mitotic Cells (%) [11]: 18% | Population Normal (%) [11]: 97% | Population Pyknosed Nuclei (%) [11]: 7% | Population Tubulin-Different-Phenotype (%) [11]: 4% | Total Cell Count [11]: 311 | Population Apoptotic (%) [12]: 100% | Population Fragmented Nuclei (%) [12]: 12% | Population Healthy Nuclei (%) [12]: 80% | Population Hoechst High Intensity Objects (%) [12]: 1% | Population Membrane Permeable-Phenotype (%) [12]: 4% | Population Mitochondria Different-Phenotype (%) [12]: 1% | Population Mitotic Cells (%) [12]: 0% | Population Normal (%) [12]: 98% | Population Tubulin-Different-Phenotype (%) [12]: 1% | Total Cell Count [12]: 279
